# Values joined by “and” are separate entries in the source; they are usually repeats but may differ in a detail not shown here. Equal values may be shown once.
# Key:
# [1] = PFAS concentration in pooled urine; type: in vivo, B6C3F1 mice; settings: 5%, dermal, 28 days; 5 pooled samples
# Procedure, shortened: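 Urine was caught in a weigh boat as it was excreted during CO2 euthanasia, about 24 h after the final daily ear dose (25 μl/ear, acetone vehicle; female B6C3F1 mice). The 5 mice per group were pooled, with variable volume. Samples underwent solid-phase extraction and LC/MS/MS, as linear isomer for short-chain analytes and linear plus branched for the comparator. Each group gave a single value without statistics.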
# [2] = system: liver (caudate); assay: Liver gene expression; type: in vivo, B6C3F1 mice; settings: dermal, 28 days
# Procedure, shortened: (§1)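 Dosing was daily topical to both dorsal ears (25 μl/ear, acetone vehicle) in female B6C3F1 mice. Liver caudate lobe or half ear pinna was stored in RNAlater and homogenized in RLT buffer. RNA was isolated on RNeasy columns with DNase, and 1–2 μg was reverse-transcribed. TaqMan real-time PCR was read as 2−ΔΔCT vs vehicle, normalized to β-actin. Statistics: ANOVA/Dunnett's, or Kruskal-Wallis/Dunn's for unequal variance.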
# [3] = system: ear pinna; assay: Skin; type: in vivo, B6C3F1 mice; settings: dermal, 28 days
# Procedure, shortened: as §1
# [4] = system: ear pinna; assay: Ear; type: in vivo, B6C3F1 mice; settings: dermal, 28 days, mice affected of 5
# Procedure, shortened: (§2)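 Female B6C3F1 mice (5/group) received 25 μl/ear on the dorsal ear surfaces daily, with acetone as vehicle. Tissues were formalin-fixed about 24 h after the last dose: liver remainder, half spleen, right kidney and half ear pinna. Sections were paraffin-embedded, cut at 5 μm and stained with H&E. A veterinary pathologist read them per STP guideline and graded 1 (minimal) to 5 (severe) by extent.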
# [5] = system: spleen; assay: Spleen phenotyping by flow cytometry after 28-day dermal exposure; type: in vivo, B6C3F1 mice; settings: 28 days
# Procedure, shortened: (§3)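 Female B6C3F1 mice (5/group) received 25 μl/ear daily to the dorsal ears in acetone. About 24 h after the last dose, tissues went into RPMI: both auricular dLNs, half spleen and one ear pinna. Single-cell suspensions were acquired on an LSR II, with populations gated per supplemental strategy and FMO gating controls. Results are mean ± SE, n=5, by one-way ANOVA.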
# [6] = system: auricular draining lymph nodes (dLNs); assay: Draining lymph node phenotyping by flow cytometry after 28-day dermal exposure; type: in vivo, B6C3F1 mice; settings: 28 days
# Procedure, shortened: as §3
# [7] = system: B6C3F1 mice; assay: Serum chemistries after 28-day dermal exposure; type: in vivo; settings: 28 days
# Procedure, shortened: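 Female B6C3F1 mice received daily dorsal ear application (25 μl/ear, acetone vehicle). About 24 h after the last dose, blood was taken by cardiac puncture. Serum was separated by centrifugation and stored at −20 °C. ALKP, BUN, glucose and cholesterol were read on a Catalyst DX analyzer. Data are mean ± SE of 4–5 mice, ANOVA with Dunnett's; ALKP was also tested by linear regression (p < 0.05).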
# [8] = system: kidney, spleen; assay: Kidney and spleen histopathology after 28-day dermal exposure; type: in vivo, B6C3F1 mice; settings: 1.25–5%, 28 days, data not shown
# Procedure, shortened: as §2
compound,measurement,setting,value
"O=C(O)C(F)(F)C(F)(F)C(F)(F)C(F)(F)C(F)(F)C(F)(F)F [PFHpA, Perfluoroheptanoic acid]",urine PFAS concentration,[1],1200 µg/mL
same,liver Pparγ expression,[2]; 1.25%,increasing
same,liver Pparδ expression,[2]; 1.25%,decreasing
same,"liver Cd36 gene expression, increase",[2]; 2.5%,4 fold
same,"liver Lpl gene expression, increase",[2]; 2.5%,2.2 fold
same,liver Pparδ expression,[2]; 2.5%,decreasing
same,liver Acox1 gene expression,[2]; 5%,increase
same,"liver Cd36 gene expression, increase",[2]; 5%,4.8 fold
same,"liver Lpl gene expression, increase",[2]; 5%,2.3 fold
same,liver Pltp gene expression,[2]; 5%,increase
same,liver Pparδ expression,[2]; 5%,decreasing
same,skin PPARα gene expression,[3]; 1.25–5%,no significant decrease
same,skin Pparδ gene expression,[3]; 1.25–5%,no changes
same,skin Flg gene expression,[3]; 2.5%,increased
same,skin Krt10 gene expression,[3]; 2.5%,increased
same,skin Pparγ gene expression,[3]; 2.5%,decreased
same,skin Flg gene expression,[3]; 5%,increased
same,skin Krt10 gene expression,[3]; 5%,increased
same,skin Lor gene expression,[3]; 5%,increased
same,skin Pparγ gene expression,[3]; 5%,decreased
same,"skin S100a8 gene expression, increase",[3]; 5%,6.7 fold
same,"skin Serpine1 gene expression, increase",[3]; 5%,1.7 fold
same,"skin Tslp gene expression, increase",[3]; 5%,5.1 fold
same,"Ear: Degeneration/regeneration, cartilage, focal, Mild (incidence)",[4]; 1.25%,0
same,"Ear: Fibrosis, dermis, focal, Minimal (incidence)",[4]; 1.25%,0
same,"Ear: Hyperkeratosis, epidermis, focal, Mild (incidence)",[4]; 1.25%,0
same,"Ear: Hyperkeratosis, epidermis, focal, Minimal (incidence)",[4]; 1.25%,0
same,"Ear: Hyperplasia, epidermis, focal, Mild (incidence)",[4]; 1.25%,0
same,"Ear: Hyperplasia, epidermis, focal, Minimal (incidence)",[4]; 1.25%,0
same,"Ear: Inflammation, mixed cell, dermis, Minimal (incidence)",[4]; 1.25%,0
same,"Ear: Inflammation, mononuclear cell, dermis, Minimal (incidence)",[4]; 1.25%,0
same,"Ear: Necrosis, epidermis, multifocal, Minimal (incidence)",[4]; 1.25%,0
same,"Ear: Degeneration/regeneration, cartilage, focal, Mild (incidence)",[4]; 2.5%,0
same,"Ear: Fibrosis, dermis, focal, Minimal (incidence)",[4]; 2.5%,0
same,"Ear: Hyperkeratosis, epidermis, focal, Mild (incidence)",[4]; 2.5%,0
same,"Ear: Hyperkeratosis, epidermis, focal, Minimal (incidence)",[4]; 2.5%,0
same,"Ear: Hyperplasia, epidermis, focal, Mild (incidence)",[4]; 2.5%,0
same,"Ear: Hyperplasia, epidermis, focal, Minimal (incidence)",[4]; 2.5%,2/5 and 2
same,"Ear: Inflammation, mixed cell, dermis, Minimal (incidence)",[4]; 2.5%,0
same,"Ear: Inflammation, mononuclear cell, dermis, Minimal (incidence)",[4]; 2.5%,0
same,"Ear: Necrosis, epidermis, multifocal, Minimal (incidence)",[4]; 2.5%,0
same,"Ear: Fibrosis, dermis, focal, Minimal (incidence)",[4]; 5%,0
same,"Ear: Hyperkeratosis, epidermis, focal, Mild (incidence)",[4]; 5%,0
same,"Ear: Hyperkeratosis, epidermis, focal, Minimal (incidence)",[4]; 5%,4/5 and 4
same,"Ear: Hyperplasia, epidermis, focal, Mild (incidence)",[4]; 5%,1/4 and 1
same,"Ear: Hyperplasia, epidermis, focal, Minimal (incidence)",[4]; 5%,4/5 and 4
same,"Ear: Inflammation, mixed cell, dermis, Minimal (incidence)",[4]; 5%,1
same,"Ear: Inflammation, mononuclear cell, dermis, Minimal (incidence)",[4]; 5%,1
same,"Ear: Necrosis, epidermis, multifocal, Minimal (incidence)",[4]; 5%,0
same,spleen MFI of CD86 on B-cells,[5]; 1.25%,increase
same,spleen frequency of CD8^+ T-cells,[5]; 1.25%,significant decrease
same,spleen frequency of eosinophils,[5]; 1.25%,significant decrease
same,spleen MFI of CD86 on B-cells,[5]; 2.5%,increase
same,spleen MFI of MHCII on B-cells,[5]; 2.5%,increase
same,spleen MFI of CD86 on B-cells,[5]; 5%,increase
same,spleen MFI of MHCII on B-cells,[5]; 5%,increase
same,spleen NK cell frequency,[5]; 5%,increase
same,spleen frequency of B-cells,[5]; 5%,significant decrease
same,spleen frequency of total DCs,[5]; 5%,increase
same,spleen number of NK cells,[5]; 5%,increase
same,dLN B-cells cell number,[6]; 1.25%,5.40 ± 0.44 × 10^5
same,dLN B-cells frequency,[6]; 1.25%,13.44 ± 1.00%
same,dLN CD4^+ cell number,[6]; 1.25%,1.77 ± 0.17 × 10^6
same,dLN CD4^+ frequency,[6]; 1.25%,43.44 ± 1.00%
same,dLN CD8^+ cell number,[6]; 1.25%,11.50 ± 0.97 × 10^5
same,dLN CD8^+ frequency,[6]; 1.25%,28.26 ± 0.62%
same,dLN CD11b+ cell number,[6]; 1.25%,3.18 ± 0.81 × 10^4
same,dLN CD11b+ frequency,[6]; 1.25%,0.74 ± 0.16%
same,dLN CD86 B-cells,[6]; 1.25%,851.20 ± 55.68 MFI
same,dLN CD86 DCs,[6]; 1.25%,22.90 ± 1.99 MFI x 10^2
same,dLN Dendritic Cells cell number,[6]; 1.25%,15.60 ± 6.03 × 10^4
same,dLN Dendritic Cells frequency,[6]; 1.25%,4.23 ± 1.95%
same,dLN Eosinophils cell number,[6]; 1.25%,7.53 ± 1.81 × 10^2
same,dLN MHCII B-cells,[6]; 1.25%,33.30 ± 3.62 MFI × 10^2
same,dLN NK cell number,[6]; 1.25%,1.84 ± 0.21 × 10^4
same,dLN NK frequency,[6]; 1.25%,0.45 ± 0.03 %
same,dLN Neutrophils cell number,[6]; 1.25%,8.55 ± 1.38 × 10^2
same,dLN Total Cellularity,[6]; 1.25%,4.05 ± 0.31 × 10^6
same,dLN B-cells cell number,[6]; 2.5%,8.69 ± 0.16 × 10^5
same,dLN B-cells frequency,[6]; 2.5%,14.86 ± 0.84%
same,dLN CD4^+ cell number,[6]; 2.5%,2.47 ± 0.44 × 10^6
same,dLN CD4^+ frequency,[6]; 2.5%,41.54 ± 0.58%
same,dLN CD8^+ cell number,[6]; 2.5%,17.20 ± 3.10 × 10^5
same,dLN CD8^+ frequency,[6]; 2.5%,28.6 ± 0.62%
same,dLN CD11b+ cell number,[6]; 2.5%,6.87 ± 1.47 × 10^4
same,dLN CD11b+ frequency,[6]; 2.5%,1.09 ± 0.09%
same,dLN CD86 B-cells,[6]; 2.5%,908.40 ± 44.09 MFI
same,dLN CD86 DCs,[6]; 2.5%,25.10 ± 0.72 MFI x 10^2
same,dLN Dendritic Cells cell number,[6]; 2.5%,9.50 ± 1.42 × 10^4
same,dLN Dendritic Cells frequency,[6]; 2.5%,1.70 ± 0.17%
same,dLN Eosinophils cell number,[6]; 2.5%,20.40 ± 3.85 × 10^2
same,dLN MHCII B-cells,[6]; 2.5%,44.30 ± 4.02 MFI × 10^2
same,dLN NK cell number,[6]; 2.5%,3.23 ± 0.68 × 10^4
same,dLN NK frequency,[6]; 2.5%,0.53 ± 0.03%
same,dLN Neutrophils cell number,[6]; 2.5%,9.51 ± 1.88 × 10^2
same,dLN Total Cellularity,[6]; 2.5%,5.97 ± 1.06 × 10^6
same,dLN B-cells cell number,[6]; 5%,11.50 ± 1.39 × 10^5
same,dLN B-cells frequency,[6]; 5%,14.70 ± 0.13%
same,dLN CD4^+ cell number,[6]; 5%,3.03 ± 0.31 × 10^6
same,dLN CD4^+ frequency,[6]; 5%,39.24 ± 0.83 %
same,dLN CD8^+ cell number,[6]; 5%,22.10 ± 2.59 × 10^5
same,dLN CD8^+ frequency,[6]; 5%,28.36 ± 0.20%
same,dLN CD11b+ cell number,[6]; 5%,13.40 ± 1.96 × 10^4
same,dLN CD11b+ frequency,[6]; 5%,1.69 ± 0.10 %
same,dLN CD86 B-cells,[6]; 5%,879.80 ± 40.32 MFI
same,dLN CD86 DCs,[6]; 5%,28.50 ± 0.78 MFI x 10^2
same,dLN Dendritic Cells cell number,[6]; 5%,18.20 ± 3.38 × 10^4
same,dLN Dendritic Cells frequency,[6]; 5%,2.28 ± 0.20%
same,dLN Eosinophils cell number,[6]; 5%,22.80 ± 6.04 × 10^2
same,dLN MHCII B-cells,[6]; 5%,43.10 ± 1.85 MFI × 10^2
same,dLN MHCII DCs,[6]; 5%,58.90 ± 2.65 MFI × IQ^2
same,dLN NK cell number,[6]; 5%,4.78 ± 0.67 × 10^4
same,dLN NK frequency,[6]; 5%,0.61 ± 0.04%
same,dLN Total Cellularity,[6]; 5%,7.78 ± 0.90 × 10^6
same,serum ALKP,"[7]; 1.25–5%, linear regression p < 0.05, not significant via ANOVA",significant linear regression increase
same,"serum glucose, increase compared to vehicle control",[7]; 5%,30%
same,"serum urea nitrogen (BUN), decrease",[7]; 5%,30%
same,serum alanine aminotransferase (ALT),"[7]; any concentration, data not shown",No change
same,microscopic observations in the kidney or the spleen,[8],"No PFPeA, PFHxA, or PFHpA-related microscopic observations"
